ChEMBL document CHEMBL1141376, “New fluorescent adenosine A1-receptor agonists that allow quantification of ligand-receptor interactions in microdomains of single living cells” (J Med Chem, 2007)

Key:
[1] = target: T1, Adenosine receptor A1 (Homo sapiens) (UniProt P30542); assay: (§1) Agonist activity at adenosine A1 receptor assessed as inhibition of forskolin-stimulated [3H]cAMP accumulation in CHO cells; type: functional, cell-based; conditions: concentration not given here
T1 sequence (whole entry): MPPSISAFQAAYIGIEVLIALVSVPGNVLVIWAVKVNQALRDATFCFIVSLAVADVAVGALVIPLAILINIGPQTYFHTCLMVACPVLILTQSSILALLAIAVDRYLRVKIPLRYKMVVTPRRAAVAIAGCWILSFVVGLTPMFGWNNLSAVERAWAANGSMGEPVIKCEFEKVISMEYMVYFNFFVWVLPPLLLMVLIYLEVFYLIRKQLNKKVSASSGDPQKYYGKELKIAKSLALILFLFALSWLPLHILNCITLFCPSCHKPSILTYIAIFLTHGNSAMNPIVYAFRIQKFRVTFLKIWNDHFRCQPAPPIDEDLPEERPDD
Procedure, shortened: (§2)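 Clonal CHO cells stably expressing human A1 (CHO-A1H) or human A3 (CHO-A3) grown to confluence in 24-well dishes. Labelled with [3H]adenine 2 h at 37 °C in HEPES-buffered Hank's, washed, rolipram 10 µM 15 min. Agonist 5 min, then forskolin 3 µM a further 10 min. Stopped with HCl; [3H]-cAMP isolated on alumina columns, scintillation counted. pEC50 from sigmoidal fits; triplicate determinations.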

Adenosine receptor A1 [2] = target: T2, Adenosine receptor A1 (Homo sapiens, UniProt P30542); assay: as §1; type: functional, cell-based; procedure, shortened: as §2
T2 sequence (P30542 whole entry): T1 sequence (whole entry)

[3] = target: T1, Adenosine receptor A1 (Homo sapiens); assay: (§3) Displacement of [3H]DPCPX from human adenosine A1 receptor in CHO cells; type: cell-based; conditions: concentration not given here
Procedure, shortened: (§4)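 Whole confluent CHO-A1H cells in serum-free DMEM/F12 with competing ligand plus [3H]-DPCPX 1 nM final, 2 h at 37 °C in 5% CO2. Nonspecific binding with 10 µM XAC. Washed twice with cold PBS, scintillant added, counted.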

Adenosine receptor A1 [4] = target: T2, Adenosine receptor A1; assay: as §3; type: cell-based; procedure, shortened: as §4
[5] = target: T1, Adenosine receptor A1 (Homo sapiens); assay: Ratio of pEC50 to pKd at human adenosine A1 receptor in CHO cells; type: cell-based
Procedure, shortened: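 Derived as the difference between -log EC50 from forskolin (3 µM)-stimulated [3H]-cAMP inhibition in CHO-A1H cells and -log KD from inhibition of 1 nM [3H]-DPCPX binding to intact CHO-A1H cells.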

Adenosine receptor A2a = Adenosine receptor A2a (Homo sapiens, UniProt P29274); assay: Activity at human adenosine A2A receptor assessed as stimulation of [3H]cAMP accumulation in CHO cells; type: functional, cell-based
Adenosine receptor A2a, sequence (P29274 whole entry): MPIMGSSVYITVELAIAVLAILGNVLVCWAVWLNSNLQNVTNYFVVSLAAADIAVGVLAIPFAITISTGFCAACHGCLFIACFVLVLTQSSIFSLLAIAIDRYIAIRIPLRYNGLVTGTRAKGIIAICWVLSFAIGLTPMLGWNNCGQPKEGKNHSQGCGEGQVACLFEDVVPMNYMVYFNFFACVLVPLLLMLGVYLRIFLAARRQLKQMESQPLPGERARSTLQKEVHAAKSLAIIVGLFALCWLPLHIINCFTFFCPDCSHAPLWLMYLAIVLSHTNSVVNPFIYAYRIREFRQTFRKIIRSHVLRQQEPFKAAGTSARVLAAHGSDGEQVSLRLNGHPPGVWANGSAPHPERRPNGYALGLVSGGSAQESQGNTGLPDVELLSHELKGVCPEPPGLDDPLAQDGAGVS

Adenosine receptor A2b = target: T3, Adenosine receptor A2b (Homo sapiens, UniProt P29275); assay: Activity at human adenosine A2B receptor assessed as stimulation of [3H]cAMP accumulation in CHO cells; type: functional, cell-based
T3 sequence (P29275 whole entry): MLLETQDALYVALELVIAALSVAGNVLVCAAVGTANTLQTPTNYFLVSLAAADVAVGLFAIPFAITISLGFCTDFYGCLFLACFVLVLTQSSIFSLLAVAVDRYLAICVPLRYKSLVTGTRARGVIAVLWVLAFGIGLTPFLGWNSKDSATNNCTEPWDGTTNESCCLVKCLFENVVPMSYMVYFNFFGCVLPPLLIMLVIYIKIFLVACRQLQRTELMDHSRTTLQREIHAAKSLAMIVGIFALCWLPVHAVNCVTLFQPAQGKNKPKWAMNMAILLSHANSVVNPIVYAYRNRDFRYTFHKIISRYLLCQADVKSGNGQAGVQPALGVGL
Procedure, shortened: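 CHO cells expressing human A2B receptor, confluent in 24-well dishes, [3H]adenine-labelled 2 h at 37 °C in HEPES-buffered Hank's, then rolipram 10 µM 15 min. Agonist added 10 min without forskolin. HCl termination, alumina-column isolation of [3H]-cAMP, scintillation counting. pEC50 by sigmoidal curve fitting; each experiment in triplicate.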

Adenosine receptor A1 [6] = target: T2, Adenosine receptor A1; assay: Activity at human adenosine A1 receptor assessed as inhibition of forskolin-stimulated cAMP accumulation in CHO cells; type: functional, cell-based; procedure, shortened: as §2
Adenosine receptor A3 = target: T4, Adenosine receptor A3 (Homo sapiens, UniProt P0DMS8); assay: Activity at human adenosine A3 receptor assessed as inhibition of forskolin-stimulated cAMP accumulation in CHO cells; type: functional, cell-based; procedure, shortened: as §2
T4 sequence (P0DMS8 whole entry): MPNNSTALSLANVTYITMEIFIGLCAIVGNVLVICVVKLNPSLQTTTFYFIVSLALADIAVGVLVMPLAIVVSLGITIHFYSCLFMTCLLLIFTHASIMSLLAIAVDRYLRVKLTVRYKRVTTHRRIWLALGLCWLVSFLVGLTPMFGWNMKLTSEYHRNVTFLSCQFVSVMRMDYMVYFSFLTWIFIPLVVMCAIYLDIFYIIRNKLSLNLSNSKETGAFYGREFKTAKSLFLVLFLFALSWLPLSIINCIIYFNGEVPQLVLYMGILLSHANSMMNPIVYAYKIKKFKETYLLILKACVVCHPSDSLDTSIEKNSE

| SMILES | inhibition [1] [%] | EC50 (Adenosine receptor A1 [2]) [nM] | inhibition [3] [%] | Kd (Adenosine receptor A1 [4]) [nM] | Ratio [5] | EC50 (Adenosine receptor A2a) [nM] | EC50 (Adenosine receptor A2b) [nM] | EC50 (Adenosine receptor A1 [6]) [nM] | EC50 (Adenosine receptor A3) [nM] |
| --- | --- | --- | --- | --- | --- | --- | --- | --- | --- |
| O=C(CCCCCNC(=O)COc1ccc(/C=C/C2=[N+]3C(=Cc4ccc(-c5cccs5)n4[B-]3(F)F)C=C2)cc1)NCCCCNc1ncnc2c1ncn2[C@@H]1O[C@H](CO)[C@@H](O)[C@H]1O | 96 | 5.13 | 48.1 | 224 | 1.64 | – | – | – | – |
| CCNC(=O)[C@H]1O[C@@H](n2cnc3c(NCCCCNC(=O)CCCCCNC(=O)COc4ccc(/C=C/C5=[N+]6C(=Cc7ccc(-c8cccs8)n7[B-]6(F)F)C=C5)cc4)ncnc32)[C@H](O)[C@@H]1O | 99 | 3.39 | 49.3 | 158 | 1.67 | 174 | 2040 | 3.39 | 2.69 |
| CCNC(=O)[C@H]1O[C@@H](n2cnc3c(NCCCCCCCCNC(=O)CCCCCNC(=O)COc4ccc(/C=C/C5=[N+]6C(=Cc7ccc(-c8cccs8)n7[B-]6(F)F)C=C5)cc4)ncnc32)[C@H](O)[C@@H]1O | 77 | 12 | – | – | – | – | – | – | – |
| CCNC(=O)[C@H]1O[C@@H](n2cnc3c(N)ncnc32)[C@H](O)[C@@H]1O | 98 | – | 83.3 | – | – | – | – | – | – |
| CCNC(=O)[C@H]1O[C@@H](n2cnc3c(NCCCNC(=O)CCCCCNC(=O)COc4ccc(/C=C/C5=[N+]6C(=Cc7ccc(-c8cccs8)n7[B-]6(F)F)C=C5)cc4)ncnc32)[C@H](O)[C@@H]1O | 92 | 0.692 | 50.9 | 245 | 2.55 | – | – | – | – |
| CCNC(=O)[C@H]1O[C@@H](n2cnc3c(NCCCCCNC(=O)CCCCCNC(=O)COc4ccc(/C=C/C5=[N+]6C(=Cc7ccc(-c8cccs8)n7[B-]6(F)F)C=C5)cc4)ncnc32)[C@H](O)[C@@H]1O | 96 | 0.708 | – | – | – | – | – | – | – |
